Assay [1] is described as follows: SK-BR-3 cell growth inhibitors, pilot screen, 24 h, human (AID 572).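 Further: compound exposure lasted between 18 and 24 h rather than exactly 24 h; 100% = carrier-treated control wells.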 The settings on record: SK-BR-3 viability, CellTiter-Glo luminescence, at 10 µM, stronger effect = lower value.
A short description of assay [2]: HUVEC growth inhibition – cell-based, human, primary screen (AID 575;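 active means viability at or below 30% in both replicate assays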;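 further: 100% = median of untreated cell wells with 0.1% DMSO on each plate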). The settings on record: HUVEC proliferation, CellTiter-Glo luminescence, 72 h; at 10 µM; stronger effect = lower value. In a few lines: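 Test system: primary human umbilical vein endothelial cells. Quantity: 1250 cells/well. Compound: single 10 µM dose, 0.1% DMSO, from 5x medium stock. Timing: 72 h treatment at 37 °C. Detection: ATP-based CellTiter-Glo luminescent read. Benchmarks: vehicle and MePR control wells. Format: 384-well plates coated with collagen.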
Background: Cellular ATP, detected with luciferase, serves as a proxy for viable cell number.

Assay [3] is described as follows: growth inhibitors of H69AR lung tumor, primary screen, human, duplicate replicates (AID 580;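 active means viability at or under a set limit in both replicates, limit being median viability minus 3 SD, cut at about 48% in these data, passing the limit was not always enough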;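 further: 100% = mean luminescence of untreated wells and 0% = no signal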). Particulars: H69AR lung tumor cells viability, ATP luminescence, 72 h; at 10 µM; stronger effect = lower value.
Assay [4] is described as follows: reversal of MRP1-mediated doxorubicin resistance, pilot screen, H69AR cells, doxorubicin co-treatment (AID 601;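 active means viability loss from added drug above about 55%, and viability with drug at most 40%, in both replicates, limit read from the data, passing the limit was not always enough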). The settings on record: CellTiter-Glo, 72 h, at 10 µM; for differential viability (reversal): stronger effect = higher value.
A short description of assay [5]: 384-well plate pilot, post-Golgi transport modulator project, inhibition of yeast transport mutant growth (AID 636; in the data active means inhibition above about 31%). Particulars: absorbance 615 nm, about 18 h, stronger effect = higher value.
A short description of assay [6]: growth suppression of yeast trafficking mutant, preliminary HTS, modulators of trafficking downstream of Golgi apparatus project, 1536-format plate, OD 615 nm (AID 637; in the data active means inhibition above about 30%). The settings on record: yeast transport mutant growth, absorbance 615 nm, 18 h; stronger effect = higher value.
The mark [7] stands for this setting: H69AR cells + 2 uM doxorubicin, measured here: viability with 2 uM doxorubicin, stronger effect = lower value.
The mark [8] stands for this setting: H69AR cells, compound alone cytotoxicity.

Molecules are shown by their SMILES. The source made the active and inactive calls.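 How the source made its calls, unless noted: active means viability at or below 10% of carrier control in both of two separate runs; inconclusive means viability at or below 10% in only one of the two runs; inactive means the rest.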

Consider 17 compounds from PubChem BioAssay.

Take `COc1cc2c(cc1OC)C(/C(C#N)=N\O)=NC(C)(C)C2`: the viability (commonly a read-out of living cells in per cent, often relative to untreated cells) is 86% (inactive) in assay [1]; 107% (inactive) in assay [2]; 100% (inactive) in assay [3]; 91.6% in assay [4] (setting [7]); 100% in assay [4] (setting [8]). Further, in assay [4] (H69AR cells + 2 uM doxorubicin), the differential viability (reversal) was 8.75% (inactive). Besides, the inhibition – broadly, the drop in the measured response relative to a control, in per cent – in assay [5] is -8.77% (inactive); in assay [6], 2% (inactive).
As for `NC(N)=NC(=O)c1nc(Cl)c(N)nc1N`, the viability in assay [1] is 117% (inactive); in assay [2], 86.5% (inactive); in assay [3] it was 91.2% (inactive); in assay [4] (setting [7]), 95.5%; in assay [4] (setting [8]), 91.2%. Also, the differential viability (reversal) in assay [4] (H69AR cells + 2 uM doxorubicin) is -4.34% (inactive). The inhibition in assay [5] was -2.34% (inactive); in assay [6], 1.67% (inactive).
In the case of `CC1Oc2ccccc2N(Cc2ccccc2Cl)C1=O` (stereo unspecified), the viability in assay [1] is 77% (inactive); in assay [2], 110% (inactive); in assay [3] it was 89.1% (inactive); in assay [4] (setting [7]), 77.8%; in assay [4] (setting [8]), 89.1%. The differential viability (reversal) in assay [4] (H69AR cells + 2 uM doxorubicin) was 11.3% (inactive). Besides, the inhibition in assay [5] is -5.34% (inactive); in assay [6] it was 2% (inactive).
For `CC1=NN(c2ccccc2)C(=O)C1`, the viability was 96% (inactive) in assay [1]; 74.6% (inactive) in assay [2]; 94.5% (inactive) in assay [3]; 105% in assay [4] (setting [7]); 94.5% in assay [4] (setting [8]). Further, the differential viability (reversal) in assay [4] (H69AR cells + 2 uM doxorubicin) is -10.1% (inactive). Besides, the values for the inhibition in assay [5] and in assay [6] were 1.95% (inactive) and 0.67% (inactive), respectively.
Regarding `Cc1nc2ccc(C(=O)O)cc2c2c1CC(C)S2` (stereo unspecified), the viability was 93% (inactive) in assay [1]; 96.8% (inactive) in assay [2]; 90.8% (inactive) in assay [3]; 93.1% in assay [4] (setting [7]); 90.8% in assay [4] (setting [8]). The differential viability (reversal) in assay [4] (H69AR cells + 2 uM doxorubicin) is -2.25% (inactive). Moreover, the inhibition in assay [5] is -4.93% (inactive); in assay [6], 0.55% (inactive).
On to `COc1ccccc1-n1nnnc1SCc1cc2c(cc1Br)OCO2`, for which the viability is 65% (inactive) in assay [1]; 86.1% (inactive) in assay [2]; 72.2% (inactive) in assay [3]; 77.2% in assay [4] (setting [7]); 72.2% in assay [4] (setting [8]). Also, in assay [4] (H69AR cells + 2 uM doxorubicin), the differential viability (reversal) was -4.98% (inactive). The values for the inhibition in assay [5] and in assay [6] were -6.16% (inactive) and 4.18% (inactive), respectively.
Take `CN(Cc1ccccc1)C(=O)c1ccccc1NC(=O)c1ccco1`: the viability was 94% (inactive) in assay [1]; 104% (inactive) in assay [2]; 101% (inactive) in assay [3]; 87.1% in assay [4] (setting [7]); 101% in assay [4] (setting [8]). Also, in assay [4] (H69AR cells + 2 uM doxorubicin), the differential viability (reversal) is 13.5% (inactive). Besides, the inhibition in assay [5] was -1.76% (inactive); in assay [6], -2.55% (inactive).
Turning to `CCOC(=O)c1c(C)[nH]c(C)c1C(=O)COC(=O)CNC(=O)c1ccc(OCC)cc1`, the viability in assay [1] was 96% (inactive); in assay [2], 77.9% (inactive); in assay [3], 88.3% (inactive); in assay [4] (setting [7]) it was 84.2%; in assay [4] (setting [8]), 88.3%. Moreover, the differential viability (reversal) in assay [4] (H69AR cells + 2 uM doxorubicin) is 4.05% (inactive). Moreover, the results for the inhibition in assay [5] and in assay [6] were -2.34% (inactive) and -0.66% (inactive), respectively.
As to `N/C(=N/O)c1nc(N2CCCCC2)nc(N2CCCCC2)n1`, the viability was 115% (inactive) in assay [1]; 80.5% (inactive) in assay [2]; 94.9% (inactive) in assay [3]; 95.1% in assay [4] (setting [7]); 94.9% in assay [4] (setting [8]). Further, the differential viability (reversal) in assay [4] (H69AR cells + 2 uM doxorubicin) was -0.21% (inactive). Also, the figures for the inhibition in assay [5] and in assay [6] were -0.65% (inactive) and -0.98% (inactive), respectively.
`CC(OC(=O)CNC(=O)C12CC3CC(CC(C3)C1)C2)C(=O)Nc1ccc(N2CCOCC2)cc1` (stereo unspecified): the viability in assay [1] is 121% (inactive); in assay [2], 101% (inactive); in assay [3], 97.2% (inactive); in assay [4] (setting [7]), 94.8%; in assay [4] (setting [8]) it was 97.2%. Further, the differential viability (reversal) in assay [4] (H69AR cells + 2 uM doxorubicin) was 2.31% (inactive). In addition, the results for the inhibition in assay [5] and in assay [6] were -0.68% (inactive) and -2.55% (inactive), respectively.
Turning to `COc1ccc(-c2noc(COc3ccc(C)c(C)c3)n2)cc1OC`, the viability in assay [1] was 110% (inactive); in assay [2], 108% (inactive); in assay [3], 94.1% (inactive); in assay [4] (setting [7]), 96.6%; in assay [4] (setting [8]), 94.1%. In assay [4] (H69AR cells + 2 uM doxorubicin), the differential viability (reversal) is -2.45% (inactive). Moreover, the inhibition in assay [5] is -7.3% (inactive); in assay [6] it was -1.64% (inactive).
Turning to `O=C(Nc1ccc2oc(=O)ccc2c1)c1cccnc1`, the viability is 111% (inactive) in assay [1]; 107% (inactive) in assay [2]; 98.9% (inactive) in assay [3]; 84.2% in assay [4] (setting [7]); 98.9% in assay [4] (setting [8]). Moreover, the differential viability (reversal) in assay [4] (H69AR cells + 2 uM doxorubicin) was 14.6% (inactive). Besides, the figures for the inhibition in assay [5] and in assay [6] were -4.38% (inactive) and -0.18% (inactive), respectively.
`Cc1cc(C(=O)COC(=O)c2n[nH]c3ccccc23)c(C)n1C`: the viability in assay [1] is 83% (inactive); in assay [2], 90.4% (inactive); in assay [3], 88.6% (inactive); in assay [4] (setting [7]) it was 82.6%; in assay [4] (setting [8]), 88.6%. In addition, the differential viability (reversal) in assay [4] (H69AR cells + 2 uM doxorubicin) was 5.96% (inactive). Further, the inhibition in assay [5] was -9.18% (inactive); in assay [6], -4% (inactive).
For the compound `O=C(CCNNC(=O)c1ccncc1)NCc1ccccc1`, the viability in assay [1] is 72% (inactive); in assay [2] it was 84.7% (inactive); in assay [3], 93.5% (inactive); in assay [4] (setting [7]), 87%; in assay [4] (setting [8]), 93.5%. In addition, the differential viability (reversal) in assay [4] (H69AR cells + 2 uM doxorubicin) is 6.55% (inactive). For the same compound, the inhibition in assay [5] was -7.53% (inactive); in assay [6], -2.67% (inactive).
`CC(=O)[C@H]1[C@H](C#N)C[C@H]2[C@@H]3CC=C4C[C@@H](O)CC[C@]4(C)[C@H]3CC[C@@]21C`: the viability in assay [1] was 136% (inactive); in assay [2], 103% (inactive); in assay [3], 87% (inactive); in assay [4] (setting [7]) it was 85.2%; in assay [4] (setting [8]), 87%. For the same compound, in assay [4] (H69AR cells + 2 uM doxorubicin), the differential viability (reversal) was 1.78% (inactive). The inhibition in assay [5] is -2.73% (inactive); in assay [6], 7.33% (inactive).
On to `O=C(Cn1[nH]c(=O)c2ccccc2c1=O)OCC(=O)N1CCCc2ccccc21`, for which the viability was 90% (inactive) in assay [1]; 101% (inactive) in assay [2]; 102% (inactive) in assay [3]; 88.7% in assay [4] (setting [7]); 102% in assay [4] (setting [8]). The differential viability (reversal) in assay [4] (H69AR cells + 2 uM doxorubicin) was 13.7% (inactive). The inhibition was -5.73% (inactive) in assay [5] and -2.55% (inactive) in assay [6].
Regarding `COc1ccccc1NC(=O)C(C)NS(=O)(=O)c1ccc(F)cc1` (stereo unspecified), the viability in assay [1] was 141% (inactive); in assay [2] it was 89.5% (inactive); in assay [3], 89.2% (inactive); in assay [4] (setting [7]) it was 88.6%; in assay [4] (setting [8]) it was 89.2%. Further, in assay [4] (H69AR cells + 2 uM doxorubicin), the differential viability (reversal) is 0.595% (inactive). Further, the inhibition was -5.58% (inactive) in assay [5] and 0% (inactive) in assay [6].
